In series [1] the target is T1, Transient receptor potential cation channel subfamily V member 1 (Homo sapiens, UniProt Q8NER1). Put plainly: Antagonist activity against capsaicin-induced intracellular calcium ion increase in CHO cells expressing human TRPV1 in FLIPR assay. Type of series: functional, cell-based. (In general: Calcium assays in cells follow changes in intracellular calcium, usually with a dye or a luminescent sensor.)

In series [2] the target is T1, Transient receptor potential cation channel subfamily V member 1. Briefly: Inhibition of acidic pH 5.5-stimulated current in CHO cells expressing human TRPV1 receptor by patch clamp. Type of series: functional, cell-based. Background: Patch clamp records ionic current or voltage across a cell membrane.
Series [3] can be described thus: AUC in hepatic portal vein of rat at 5 mg/kg, po. Set-up: dose 5 mg/kg, route oral. Type of series: ADME, organism-based, Plasma.
A short description of series [4]: Systemic AUC in rat at 5 mg/kg, po. The following applies: in vivo. Further details: dose 5 mg/kg, route oral. Type of series: ADME, organism-based. A digest of the protocol: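 Oral dose of 5 mpk; AUC taken from systemic blood levels.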
The nature of series [5]: Clearance in rat at 1 mg/kg, iv. Type of series: ADME, organism-based. Further details: dose 1 mg/kg, route intravenous. The following applies: in vivo.
The nature of series [6]: Half life in rat at 1 mg/kg, iv. The note with it: in vivo. Set-up: dose 1 mg/kg, route intravenous. The series is classed as ADME, organism-based.
The nature of series [7]: Volume of distribution in rat at 1 mg/kg, iv. The series is classed as ADME, organism-based. Set-up: dose 1 mg/kg, route intravenous. The following applies: in vivo, read-out: Vdss.
Series [8] deals with Transient receptor potential cation channel subfamily V member 1 (Rattus norvegicus) (UniProt O35433). Put plainly: Decrease in carrageenan-induced thermal hyperalgesia in rat at 30 mg/kg, po. The series is classed as functional, organism-based. Further details: dose 30 mg/kg; scale not given: the % may be the effect or the level left. A digest of the protocol:
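Rats received 0.1 mL intraplantar carrageenan, or saline for the uninflamed group, in the right hind limb. Two hours later they were dosed orally at 30 mpk. After 1 h, thermal withdrawal was retested three times on each hind paw (Hargreaves). Saline response was set as 0% hyperalgesia and carrageenan response as 100%.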

Series [9] addresses T2, Transient receptor potential cation channel subfamily V member 1 (Rattus norvegicus, UniProt O35433). Put plainly: Activity against capsaicin-induced […] in CHO cells expressing rat TRPV1 assessed by patch clamp. Type of series: functional, cell-based. A digest of the protocol:
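Whole-cell patch clamp on cells expressing rat TRPV1, stimulated with 500 nM capsaicin; IC50 for inhibition of the evoked response.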

In series [10] the target is T2, Transient receptor potential cation channel subfamily V member 1. Briefly: Activity at rat TRPV1 as inhibition of pH 5.5-induced currents in CHO cells.
Series [11] addresses T1, Transient receptor potential cation channel subfamily V member 1. Put plainly: Inhibition of acidic pH 5.5-stimulated current in CHO cells expressing human TRPV1 receptor at 100 nM by patch clamp. Type of series: functional, cell-based.

The IC50 is the concentration that inhibits the measured activity by half. The AUC is the area under the concentration-time curve, a measure of exposure. As usually defined, the clearance is the volume of plasma or blood freed of the substance per unit of time. Usually half-life stands for the time in which the quantity being followed falls by half. For orientation: inhibition means the relative decrease from the control value, in per cent.

T1 sequence (Q8NER1 whole entry): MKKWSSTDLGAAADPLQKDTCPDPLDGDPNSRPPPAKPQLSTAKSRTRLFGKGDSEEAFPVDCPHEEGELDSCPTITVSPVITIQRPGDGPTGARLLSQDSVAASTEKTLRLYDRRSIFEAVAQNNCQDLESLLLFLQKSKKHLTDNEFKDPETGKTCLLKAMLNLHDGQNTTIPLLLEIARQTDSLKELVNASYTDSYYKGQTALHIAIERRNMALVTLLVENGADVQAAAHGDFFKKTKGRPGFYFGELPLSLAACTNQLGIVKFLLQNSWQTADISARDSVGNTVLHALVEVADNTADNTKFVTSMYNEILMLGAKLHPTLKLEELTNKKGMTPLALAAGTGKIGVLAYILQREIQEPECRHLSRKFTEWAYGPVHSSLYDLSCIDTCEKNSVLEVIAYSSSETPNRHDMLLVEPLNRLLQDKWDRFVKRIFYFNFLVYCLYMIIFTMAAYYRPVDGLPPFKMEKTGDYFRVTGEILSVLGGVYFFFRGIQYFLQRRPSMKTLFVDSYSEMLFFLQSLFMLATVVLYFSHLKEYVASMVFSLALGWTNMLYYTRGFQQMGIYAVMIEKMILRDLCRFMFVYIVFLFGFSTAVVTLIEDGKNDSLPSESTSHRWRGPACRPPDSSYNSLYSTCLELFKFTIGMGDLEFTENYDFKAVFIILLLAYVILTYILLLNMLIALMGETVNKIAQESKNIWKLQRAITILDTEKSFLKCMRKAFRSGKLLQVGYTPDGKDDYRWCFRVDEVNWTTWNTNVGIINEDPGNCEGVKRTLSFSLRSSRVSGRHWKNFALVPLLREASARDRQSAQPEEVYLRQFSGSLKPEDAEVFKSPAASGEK
T2 sequence (O35433 whole entry): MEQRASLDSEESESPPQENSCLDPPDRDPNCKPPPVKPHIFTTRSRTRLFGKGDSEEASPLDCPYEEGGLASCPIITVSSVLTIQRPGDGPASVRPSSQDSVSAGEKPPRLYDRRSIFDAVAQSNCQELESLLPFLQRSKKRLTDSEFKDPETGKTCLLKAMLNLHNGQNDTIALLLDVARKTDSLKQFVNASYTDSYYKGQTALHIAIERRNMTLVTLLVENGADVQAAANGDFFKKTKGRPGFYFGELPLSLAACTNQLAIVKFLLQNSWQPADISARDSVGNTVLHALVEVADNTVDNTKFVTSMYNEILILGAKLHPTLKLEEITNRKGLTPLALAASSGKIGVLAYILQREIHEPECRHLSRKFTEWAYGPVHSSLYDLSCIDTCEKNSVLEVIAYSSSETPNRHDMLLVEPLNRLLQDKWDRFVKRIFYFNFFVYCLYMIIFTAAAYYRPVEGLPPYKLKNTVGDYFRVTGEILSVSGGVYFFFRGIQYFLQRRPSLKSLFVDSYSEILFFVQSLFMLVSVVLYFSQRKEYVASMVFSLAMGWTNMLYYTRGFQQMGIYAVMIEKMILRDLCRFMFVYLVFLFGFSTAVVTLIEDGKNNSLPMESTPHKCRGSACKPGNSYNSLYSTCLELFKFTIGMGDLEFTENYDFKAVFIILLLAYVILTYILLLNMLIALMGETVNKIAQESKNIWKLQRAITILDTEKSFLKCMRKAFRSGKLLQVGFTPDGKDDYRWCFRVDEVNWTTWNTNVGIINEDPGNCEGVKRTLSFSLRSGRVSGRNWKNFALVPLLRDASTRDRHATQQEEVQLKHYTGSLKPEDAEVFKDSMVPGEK
Sequence of Transient receptor potential cation channel subfamily V member 1 (Rattus norvegicus) (O35433 whole entry): as above

Regarding `Cc1cccnc1-c1ccc2c(=O)n(-c3ccc(C(F)(F)F)cc3)[nH]c2c1`, the concentration for half-maximal inhibition (IC50) in [1] is 180 nM. For `O=c1c2ccccc2[nH]n1-c1ccc(C(F)(F)F)cc1`, the IC50 in [1] was found to be 340 nM.

On to `Cc1cccnc1-c1ccc(NC(=O)c2ccc(C(F)(F)F)cc2)cc1`, for which the half-inhibitory concentration (IC50) in [1] stood at 160 nM. Take `Cc1ccc(-c2nc3cc(-c4ncccc4C(F)(F)F)ccc3[nH]2)cc1`: the IC50 in series [1] is 170 nM. In the case of `COc1ccccc1-c1ccc2c(=O)n(-c3ccc(C(F)(F)F)cc3)[nH]c2c1`, the half-maximal inhibitory concentration (IC50) in series [1] worked out at 170 nM.

Consider `O=C(Nc1ccc(-c2ccccn2)cc1)c1ccc(C(F)(F)F)cc1`, for which, in [1], the half-inhibitory concentration (IC50) was 1500 nM. On to `O=c1c2cc(-c3ncccc3C(F)(F)F)ccc2[nH]n1-c1ccc(C(F)(F)F)cc1`, for which, in [1], the IC50 came out at 370 nM. As to `CC(C)(C)c1ccc(C(=O)Nc2ccc(-c3ncccc3C(F)(F)F)cc2)cc1`, the IC50 in series [1] came to 470 nM.

Turning to `CC(C)(C)c1ccc(-c2nc3cc(-c4ncccc4C(F)(F)F)ccc3[nH]2)cc1`, the half-maximal inhibitory concentration (IC50) in [1] worked out at 224 nM. On to `Cc1cccnc1-c1ccc(NC(=O)c2cccc(C(F)(F)F)c2)cc1`, for which the IC50 in series [1] was 640 nM. As for `O=C(Nc1ccc(-c2ncccc2C(F)(F)F)cc1)c1ccccc1`, the concentration for half-maximal inhibition (IC50) in [1] is 2400 nM. On to `Cc1ccc(C(=O)Nc2ccc(-c3ncccc3C(F)(F)F)cc2)cc1`, for which the IC50 in series [1] is 1100 nM. Regarding `Oc1c2c(nn1-c1ccc(C(F)(F)F)cc1)NC(c1ncccc1C(F)(F)F)CC2` (stereo not drawn), in series [1], the IC50 stood at 290 nM.

With `Cc1cccnc1-c1ccc2c(=O)n(-c3ccc(C(F)(F)F)cc3)[nH]c2n1`, the concentration for half-maximal inhibition (IC50) in [1] was determined as 270 nM. As for `O=C(Nc1ccc(-c2ncccc2C(F)(F)F)cc1)c1ccc(C(F)(F)F)cc1`, the IC50 was determined as 24 nM in series [1] and 33 nM in series [2]. Besides, the AUC was determined as 0.08 µM·h in series [3] and 0.04 µM·h in series [4]. Regarding `O=c1c2ccc(-c3ncccc3C(F)(F)F)cc2[nH]n1-c1ccc(C(F)(F)F)cc1`, in series [5], the clearance is 8 mL/min/kg. In series [6], this compound showed a half-life of 3.6 h. Besides, in series [7], the Vd worked out at 2 L/kg. Also, the Activity in series [8] worked out at 50%. Moreover, the IC50 was 220 nM in series [9], 35 nM in series [1], 4 nM in series [2] and 65 nM in series [10]. The exposure (AUC) in series [3] is 6.2 µM·h; in [4], 3 µM·h. Consider `Fc1ccc(-c2nc3cc(-c4ncccc4C(F)(F)F)ccc3[nH]2)cc1`, for which the half-maximal inhibitory concentration (IC50) in series [1] worked out at 320 nM.

In the case of `FC(F)(F)c1ccc(-c2nc3cc(-c4ncccc4C(F)(F)F)ccc3[nH]2)cc1`, in series [11], the inhibition was 95%. For the same compound, the concentration for half-maximal inhibition (IC50) in [1] is 22 nM. Moreover, the area under the curve (AUC) in series [3] stood at 1.48 µM·h; in [4], 1.25 µM·h.

(Values after ChEMBL document CHEMBL1147789, “The search for novel TRPV1-antagonists: from carboxamides to benzimidazoles and indazolones” (Bioorg Med Chem Lett, 2006).)
